Measured values published in ChEMBL document CHEMBL3044643, “Chemical composition and antifungal activity of Arnica longifolia, Aster hesperius, and Chrysothamnus nauseosus essential oils” (2007).
Active and inactive are the calls of the source. No cut-off for these calls is given here.

What was measured:
[1] = system: Colletotrichum gloeosporioides; experiment: Antifungal activity against Colletotrichum gloeosporioides assessed as size of growth inhibitory zone at concentration of 2 mM in volume of 10 ul of acetone measured after 4 days by TLC based direct bioautography assay; format: functional
Method in brief: (§1)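 Direct TLC bioautography on silica plates, dose–response from 2 to 12 µL of a 2 mM solution spotted per plate. Benomyl, cyprodinil, azoxystrobin and captan served as standards at 2 µL of 2 mM in ethanol. Inhibitory zone size was measured 4 days after treatment. Experiments were repeated multiple times, and mean zones were compared by ANOVA with Fisher's protected LSD (P 0.05).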

[2] = system: Colletotrichum gloeosporioides; experiment: Antifungal activity against Colletotrichum gloeosporioides assessed as size of growth inhibitory zone at concentration of 2 mM in volume of 8 ul of acetone measured after 4 days by TLC based direct bioautography assay; format: functional; method in brief: as §1
[3] = system: Colletotrichum gloeosporioides; experiment: Antifungal activity against Colletotrichum gloeosporioides assessed as size of growth inhibitory zone at concentration of 2 mM in volume of 6 ul of acetone measured after 4 days by TLC based direct bioautography assay; format: functional; method in brief: as §1
[4] = system: Colletotrichum gloeosporioides; experiment: Antifungal activity against Colletotrichum gloeosporioides assessed as size of growth inhibitory zone at concentration of 2 mM in volume of 2 ul of acetone measured after 4 days by TLC based direct bioautography assay; format: functional; method in brief: as §1
Colletotrichum fragariae [5] = experiment: Antifungal activity against Colletotrichum fragariae assessed as size of growth inhibitory zone at concentration of 2 mM in volume of 12 ul of acetone measured after 4 days by TLC based direct bioautography assay; format: functional; method in brief: as §1
Colletotrichum fragariae [6] = experiment: Antifungal activity against Colletotrichum fragariae assessed as size of growth inhibitory zone at concentration of 2 mM in volume of 10 ul of acetone measured after 4 days by TLC based direct bioautography assay; format: functional; method in brief: as §1
Colletotrichum acutatum [7] = experiment: Antifungal activity against Colletotrichum acutatum assessed as size of growth inhibitory zone at concentration of 2 mM in volume of 4 ul of acetone measured after 4 days by TLC based direct bioautography assay; format: functional; method in brief: as §1
Colletotrichum fragariae [8] = experiment: Antifungal activity against Colletotrichum fragariae assessed as size of growth inhibitory zone at concentration of 2 mM in volume of 8 ul of acetone measured after 4 days by TLC based direct bioautography assay; format: functional; method in brief: as §1
Colletotrichum fragariae [9] = experiment: Antifungal activity against Colletotrichum fragariae assessed as size of growth inhibitory zone at concentration of 2 mM in volume of 6 ul of acetone measured after 4 days by TLC based direct bioautography assay; format: functional; method in brief: as §1
Colletotrichum fragariae [10] = experiment: Antifungal activity against Colletotrichum fragariae assessed as size of growth inhibitory zone at concentration of 2 mM in volume of 2 ul of acetone measured after 4 days by TLC based direct bioautography assay; format: functional; method in brief: as §1
Colletotrichum acutatum [11] = experiment: Antifungal activity against Colletotrichum acutatum assessed as size of growth inhibitory zone at concentration of 2 mM in volume of 12 ul of acetone measured after 4 days by TLC based direct bioautography assay; format: functional; method in brief: as §1
Colletotrichum acutatum [12] = experiment: Antifungal activity against Colletotrichum acutatum assessed as size of growth inhibitory zone at concentration of 2 mM in volume of 10 ul of acetone measured after 4 days by TLC based direct bioautography assay; format: functional; method in brief: as §1
Colletotrichum acutatum [13] = experiment: Antifungal activity against Colletotrichum acutatum assessed as size of growth inhibitory zone at concentration of 2 mM in volume of 8 ul of acetone measured after 4 days by TLC based direct bioautography assay; format: functional; method in brief: as §1
Colletotrichum acutatum [14] = experiment: Antifungal activity against Colletotrichum acutatum assessed as size of growth inhibitory zone at concentration of 2 mM in volume of 6 ul of acetone measured after 4 days by TLC based direct bioautography assay; format: functional; method in brief: as §1
Colletotrichum acutatum [15] = experiment: Antifungal activity against Colletotrichum acutatum assessed as size of growth inhibitory zone at concentration of 2 mM in volume of 2 ul of acetone measured after 4 days by TLC based direct bioautography assay; format: functional; method in brief: as §1
[16] = system: Colletotrichum gloeosporioides; experiment: Antifungal activity against Colletotrichum gloeosporioides assessed as size of growth inhibitory zone at concentration of 2 mM in volume of 4 ul of acetone measured after 4 days by TLC based direct bioautography assay; format: functional; method in brief: as §1
Colletotrichum fragariae [17] = experiment: Antifungal activity against Colletotrichum fragariae assessed as size of growth inhibitory zone at concentration of 2 mM in volume of 4 ul of acetone measured after 4 days by TLC based direct bioautography assay; format: functional; method in brief: as §1
Fusarium oxysporum = experiment: Antifungal activity against Fusarium oxysporum assessed as growth inhibition at 0.3 to 30 uM after 72 hr by 96-well microdilution broth assay; format: functional, organism-based
Method in brief: (§2)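 96-well microdilution broth dose–response. Final treatment concentrations were 0.3, 3.0 and 30.0 µM, alongside an azoxystrobin fungicide standard. Plates were lidded and incubated in a growth chamber, and growth was read as absorbance at 620 nm. Each concentration was run in duplicate, with three independent experiments. Results are reported as mean growth inhibition with standard errors for each fungus and dose.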

Phomopsis obscurans = experiment: Antifungal activity against Phomopsis obscurans assessed as growth inhibition at 0.3 to 30 uM after 72 hr by 96-well microdilution broth assay; format: functional, organism-based; conditions: Paraphomopsis obscurans; method in brief: as §2
[18] = system: Colletotrichum gloeosporioides; experiment: Antifungal activity against Colletotrichum gloeosporioides assessed as growth inhibition at 0.3 to 30 uM after 72 hr by 96-well microdilution broth assay; format: functional, organism-based; method in brief: as §2
Colletotrichum fragariae [19] = experiment: Antifungal activity against Colletotrichum fragariae assessed as growth inhibition at 0.3 to 30 uM after 72 hr by 96-well microdilution broth assay; format: functional, organism-based; method in brief: as §2
Colletotrichum acutatum [20] = experiment: Antifungal activity against Colletotrichum acutatum assessed as growth inhibition at 0.3 to 30 uM after 72 hr by 96-well microdilution broth assay; format: functional, organism-based; method in brief: as §2
Botrytis cinerea [21] = experiment: Antifungal activity against Botryotinia fuckeliana assessed as growth inhibition at 3.0 uM after 72 hr by 96-well microdilution broth assay; format: functional; conditions: read-out: GI; method in brief: as §2
Botrytis cinerea [22] = experiment: Antifungal activity against Botryotinia fuckeliana assessed as growth inhibition at 0.3 uM after 72 hr by 96-well microdilution broth assay; format: functional; conditions: read-out: GI; method in brief: as §2
[23] = system: Colletotrichum gloeosporioides; experiment: Antifungal activity against Colletotrichum gloeosporioides assessed as size of growth inhibitory zone at concentration of 2 mM in volume of 12 ul of acetone measured after 4 days by TLC based direct bioautography assay; format: functional; method in brief: as §1
[24] = system: Colletotrichum gloeosporioides; experiment: Antifungal activity against Colletotrichum gloeosporioides assessed as diffuse inhibitory zone at concentration of 2 mM in volume of 2 ul of EtOH measured after 4 days by TLC based direct bioautography assay; format: functional, organism-based
Method in brief: (§3)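 Direct TLC bioautography on silica plates against Colletotrichum species. Technical-grade fungicide standards (without formulation) were spotted at 2 µL of 2 mM in 95% ethanol. Inhibitory zone size was read 4 days after treatment. Diffuse zones were taken to mark suppressive activity. Values are means and standard deviations of zone size, with means separated by ANOVA and Fisher's protected LSD (P = 0.05).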

Colletotrichum fragariae [25] = experiment: Antifungal activity against Colletotrichum fragariae assessed as size of growth inhibitory zone at concentration of 2 mM in volume of 2 ul of EtOH measured after 4 days by TLC based direct bioautography assay; format: functional; method in brief: as §3
Colletotrichum acutatum [26] = experiment: Antifungal activity against Colletotrichum acutatum assessed as diffuse inhibitory zone at concentration of 2 mM in volume of 2 ul of EtOH measured after 4 days by TLC based direct bioautography assay; format: functional, organism-based; method in brief: as §3
[27] = system: Colletotrichum gloeosporioides; experiment: Antifungal activity against Colletotrichum gloeosporioides assessed as size of growth inhibitory zone at concentration of 2 mM in volume of 2 ul of EtOH measured after 4 days by TLC based direct bioautography assay; format: functional; method in brief: as §3
Colletotrichum acutatum [28] = experiment: Antifungal activity against Colletotrichum acutatum assessed as size of growth inhibitory zone at concentration of 2 mM in volume of 2 ul of EtOH measured after 4 days by TLC based direct bioautography assay; format: functional; method in brief: as §3
Botrytis cinerea [29] = experiment: Antifungal activity against Botryotinia fuckeliana assessed as growth inhibition at 30 uM by 96-well microdilution broth assay; format: functional; conditions: read-out: GI; method in brief: as §2

Work on `CC(C)=CCC[C@](C)(O)[C@@H]1CC=C(C)CC1` (relative stereo) [LEVOMENOL] yielded an Activity [1] of 9 mm, an Activity [2] of 8 mm and an Activity [3] of 7.5 mm. For the same compound, the Activity [4] was 5 mm, the Activity (Colletotrichum fragariae [5]) was 11.5 mm and the Activity (Colletotrichum fragariae [6]) was 9.5 mm. It also gave an Activity (Colletotrichum acutatum [7]) of 8 mm, an Activity (Colletotrichum fragariae [8]) of 8 mm and an Activity (Colletotrichum fragariae [9]) of 7 mm. It also gave an Activity (Colletotrichum fragariae [10]) of 5 mm, an Activity (Colletotrichum acutatum [11]) of 11 mm and an Activity (Colletotrichum acutatum [12]) of 9.5 mm. For the same compound, the Activity (Colletotrichum acutatum [13]) was 7.5 mm, the Activity (Colletotrichum acutatum [14]) was 7.5 mm and the Activity (Colletotrichum acutatum [15]) was 5.5 mm. For the same compound, the Activity [16] was 5.5 mm, the Activity (Colletotrichum fragariae [17]) was 6.5 mm and the “growth inhibition (GI)” value (Fusarium oxysporum) was “inactive”. The “growth inhibition (GI)” value (Phomopsis obscurans) was “inactive”, the “growth inhibition (GI)” value [18] was “inactive” and the “growth inhibition (GI)” value (Colletotrichum fragariae [19]) was “inactive”. The “growth inhibition (GI)” value (Colletotrichum acutatum [20]) was “inactive”, the inhibition of growth at 3 µM (Botrytis cinerea [21]) was 47.3% and the inhibition of growth at 0.3 µM (Botrytis cinerea [22]) was 46.5%. For the same compound, the Activity [23] was 11.5 mm.
In the case of `CO/C=C(/C(=O)OC)c1ccccc1Oc1cc(Oc2ccccc2C#N)ncn1` [AZOXYSTROBIN], the inhibition [24] is reported as “Active”, the Activity (Colletotrichum fragariae [25]) is reported as 23 mm and the inhibition (Colletotrichum acutatum [26]) is reported as “Active”.
`CCCCNC(=O)n1c(NC(=O)OC)nc2ccccc21` [BENOMYL] was tested, and the inhibition [24] was “Active”, the Activity (Colletotrichum fragariae [25]) was 21.3 mm and the inhibition (Colletotrichum acutatum [26]) was “Active”.
Compound `C=C1CCC[C@]2(C)CC[C@@H](C(C)(C)O)C[C@@H]12` [BETA-EUDESMOL] has an Activity (Colletotrichum acutatum [7]) of 0 mm, an Activity [16] of 0 mm and an Activity (Colletotrichum fragariae [17]) of 0 mm.
`C=C1C=CC(C(C)C)CC1` (stereo not drawn) [BETA-PHELLANDRENE] gave an Activity (Colletotrichum acutatum [7]) of 0 mm, an Activity [16] of 0 mm and an Activity (Colletotrichum fragariae [17]) of 0 mm.
Work on `C=C1CCC2CC1C2(C)C` (stereo not drawn) [BETA-PINENE] yielded an Activity (Colletotrichum acutatum [7]) of 0 mm, an Activity [16] of 0 mm and an Activity (Colletotrichum fragariae [17]) of 0 mm.
In the case of `O=C1C2CC=CCC2C(=O)N1SC(Cl)(Cl)Cl` (stereo not given) [CAPTAN], the Activity [27] is reported as 18.9 mm, the Activity (Colletotrichum fragariae [25]) is reported as 15 mm and the Activity (Colletotrichum acutatum [28]) is reported as 11.5 mm.
In the case of `Cc1ccc(C(C)C)cc1O` [CARVACROL], the inhibition of growth at 30 µM (Botrytis cinerea [29]) is reported as 36.9%.
`Cc1cc(C2CC2)nc(Nc2ccccc2)n1` [CYPRODINIL] was tested, and the inhibition [24] was “Active”, the Activity (Colletotrichum fragariae [25]) was 23 mm and the inhibition (Colletotrichum acutatum [26]) was “Active”.
Compound `CCCCCCCCCCCCCCCC(=O)O` [PALMITIC ACID] has an Activity (Colletotrichum acutatum [7]) of 0 mm, an Activity [16] of 0 mm and an Activity (Colletotrichum fragariae [17]) of 0 mm.
